Test results from ChEMBL document CHEMBL4346686, “Discovery and biological evaluation of novel androgen receptor antagonist for castration-resistant prostate cancer” (Eur J Med Chem, 2019).

What was measured:
[1] = test system: PC-3; assay: Antiproliferative activity against human PC3 cells assessed as reduction in cell viability incubated for 6 days by CCK8 assay; type: functional, cell-based; conditions: PC-3, 144 h
In short: (§1)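 Cells seeded (2×10^4 per well for VCaP, 1–3×10^3 for the others) and compound added after 24 h as a 9-point, 3-fold serial dilution. Exposure 6 days, then CCK-8 for 1–4 h and absorbance at 450 nm. IC50 from curve fit, mean of at least two independent experiments run in duplicate.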

[2] = test system: L02; assay: Antiproliferative activity against human L02 cells assessed as reduction in cell viability incubated for 6 days by CCK8 assay; type: cell-based; conditions: L02, 144 h; in short: as §1
[3] = Toxicity in BALB/c nude mouse xenografted with human VCaP cells assessed as weight loss at 30 mg/kg, po qd administered for 40 days relative to control; type: organism-based; conditions: in vivo, 960 h
[4] = Antiproliferative activity against human LNCaP-AR cells assessed as reduction in cell viability incubated for 6 days by CCK8 assay; type: functional, cell-based; conditions: 144 h; in short: as §1
[5] = test system: VCaP; assay: Antitumor activity against human VCaP cells xenografted in BALB/c nude mouse assessed as inhibition of tumor growth at 30 mg/kg, po qd administered for 40 days relative to control; type: functional
In short: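 Male BALB/c nude mice, 5 weeks old, s.c. 1 × 10^7 VCaP cells in DMEM/Matrigel (1:1). Castrated under Nembutal at 150–200 mm3 and randomized (n = 8–10). Once tumors regrew to 200–350 mm3, oral 30 mg/kg qd for 40 days. TGI = [1 − (T − T0)/(C − C0)] × 100 from mean tumor volumes on first and last treatment days.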

[6] = test system: CWR22R; assay: Antiproliferative activity against human 22Rv1 cells assessed as reduction in cell viability incubated for 6 days by CCK8 assay; type: functional, cell-based; conditions: 22Rv1, 144 h; in short: as §1

IC50 [1]: > 30 µM
Structure (SMILES): CNC(=O)c1ccc(N2C(=S)N(c3ccc(C#N)c(C(F)(F)F)c3)C(=O)C2(C)C)cc1F [ENZALUTAMIDE]
IC50 [2]: 17.1 µM
Activity [3]: Non-Toxic
IC50 [4]: 0.19 µM
TGI [5]: 43%
IC50 [6]: > 30 µM
